Hits are enriched below; roughly 2.5% of the tested compounds scored in any of these assays.
SENP6 inh: blocks the human protease SENP6 | Recombinant SENP6 catalytic domain, aminoluciferin luminescence | 330,000 compounds, 1.8% hits | inhibition, % at 10 µM;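 active means inhibition above about 50% at the single tested dose, limit read from the data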;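 further: plate controls were DMSO wells with enzyme for no effect and DMSO wells lacking enzyme for full effect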
Target sequence (Q9GZR1 628-1112 limits assumed): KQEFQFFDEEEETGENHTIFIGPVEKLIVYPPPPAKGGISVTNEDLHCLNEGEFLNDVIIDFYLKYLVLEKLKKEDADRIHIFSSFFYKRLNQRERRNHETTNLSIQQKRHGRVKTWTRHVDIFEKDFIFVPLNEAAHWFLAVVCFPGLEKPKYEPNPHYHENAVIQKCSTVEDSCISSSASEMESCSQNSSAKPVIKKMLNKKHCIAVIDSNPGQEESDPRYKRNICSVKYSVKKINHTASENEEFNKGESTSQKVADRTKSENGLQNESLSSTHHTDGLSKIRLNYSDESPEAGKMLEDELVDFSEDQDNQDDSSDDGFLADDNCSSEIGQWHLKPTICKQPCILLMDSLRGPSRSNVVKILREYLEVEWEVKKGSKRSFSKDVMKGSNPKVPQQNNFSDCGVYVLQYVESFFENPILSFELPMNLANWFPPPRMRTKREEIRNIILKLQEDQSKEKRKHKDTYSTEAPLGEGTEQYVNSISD
SENP8 block-1: inhibitors of human SENP8 protease; 330,000 compounds, 1.2% hits; purified SENP8, Z-RLRGG-aminoluciferin cleavage, luminescence; AID 2540; Q96LD8; inhibition, % at 10 µM; in the data active means inhibition above about 50%
SENP1 inh: blocks the human SENP1 SUMO protease catalytic domain; recombinant SENP1 catalytic domain, CyPet-SUMO1-YPet FRET cleavage; 360,000 compounds, 0.21% hits; Q9P0U3; AID 624204; inhibition, % at 10 µM;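 active means inhibition at least 30% at 10 µM, raw YFP signal under a set limit, fluorescence ratio 0.5 to 1.5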;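 further: 0% = enzyme with DMSO and 100% = no enzyme wells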
Target sequence (Q9P0U3 419-644 limits assumed): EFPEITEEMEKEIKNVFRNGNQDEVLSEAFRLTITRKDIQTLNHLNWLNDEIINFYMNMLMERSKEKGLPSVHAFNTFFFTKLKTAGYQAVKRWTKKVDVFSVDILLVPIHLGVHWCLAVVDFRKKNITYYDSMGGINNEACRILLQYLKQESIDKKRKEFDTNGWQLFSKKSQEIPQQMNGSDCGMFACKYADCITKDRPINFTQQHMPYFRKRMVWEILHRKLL
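Test system: recombinant human SENP1 catalytic domain, His6-tagged / Medium: pH 8 Tris buffer with EDTA, NaCl, BME, BSA, NP40, catalase / Also added: SUMO1 FRET substrate flanked by Cypet and Ypet, 25 nM / Times: 50 min reaction at room temperature / Signal: FRET, CFP and YFP emission / Control set: no-enzyme low control and enzyme-plus-DMSO high control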
SENP7 inh: SENP7 protease inhibition; Q9BQF6; recombinant SENP7, Z-RLRGG-aminoluciferin luminescence, 40 min; inhibition, % at 5 µM; 330,000 compounds, 1.5% hits; AID 434973;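 active means inhibition above about 50% at the single test dose, limit read from the data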;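 further: plate controls were DMSO with enzyme for no effect and no enzyme buffer wells for full effect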
SENP8 block-2: inhibitors of human SENP8 protease | Q96LD8 | recombinant SENP8, Nedd8 substrate fluorescence | inhibition, % at 20 µM | 360,000 compounds, 0.64% hits | AID 602440; in the data active means inhibition mostly above about 40%, no sharp cut-off; inactive means mostly below about 27%
SENP8 conf: human SENP8 inhibition, confirmed; shares compounds with SENP7 inh; Recombinant SENP8, Z-RLRGG-aminoluciferin luminescence, 60 min; inhibition, % at 12.5 µM; 6,200 compounds, 40% hits; AID 488912;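 active means mean inhibition across replicates above about 50%, limit read from the data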
SENP6 confirm: human SENP6 inhibition, confirmed | shares compounds with SENP7 inh | recombinant SENP6, Z-RLRGG-aminoluciferin luminescence | inhibition, % at 12.5 µM | 6,200 compounds, 58% hits | AID 488915
SENP7 conf: human SENP7 inhibition, confirmed. shares compounds with SENP7 inh. 6,200 compounds, 69% hits. recombinant SENP7, Z-RLRGG-aminoluciferin luminescence, 40 min. AID 488917. inhibition, % at 12.5 µM
Casp3 SENP sel: inhibits human caspase-3 in SENP selectivity test; shares compounds with SENP7 inh; inhibition, % at 12.5 µM; purified caspase-3, Z-DEVD-aminoluciferin luminescence, 60 min; 6,200 compounds, 60% hits; AID 488918;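 active means mean inhibition above about 50%, limit read from the data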;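 further: plate controls were enzyme with DMSO for no effect and wells without caspase-3 for full effect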
SENP luc ctr: interferes with luciferase luminescence in SENP counter-screen; shares compounds with SENP7 inh; Pre-incubated SENP8/Z-RLRGG-aminoluciferin, luciferase luminescence interference; inhibition, % at 12.5 µM; 6,200 compounds, 39% hits; AID 488919;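 active means mean inhibition above about 50% when retested at one dose, limit read from the data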;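 further: plate controls were DMSO wells with completed reaction for no effect and substrate without enzyme for full effect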
* = called active by the depositor; . = no result given.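 How the source made its calls, unless noted: active means mean inhibition above about 50% in the one-dose retest (limit read from the data); inactive means the rest.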

SMILES | SENP6 inh | SENP8 block-1 | SENP1 inh | SENP7 inh | SENP8 block-2 | SENP8 conf | SENP6 confirm | SENP7 conf | Casp3 SENP sel | SENP luc ctr
CC1CCN(c2ccc([N+](=O)[O-])cn2)CC1 | -27.6 | -11.0 | 0.3 | -6.7 | 5.0 | . | . | . | . | .
CC(C)NC(=O)c1nc2ccccc2s1 | -14.2 | -7.4 | 0.6 | -2.9 | 15.0 | . | . | . | . | .
Cn1cc(Cl)c(C(=O)Nc2nc3ccccc3s2)n1 | 96.2* | 95.5* | 2.6 | 0.6 | 1.5 | 13.5 | 98.1* | 102.9* | 96.2* | 44.8
CC(C)C[C@@H](COCc1cccc(C(F)(F)F)c1)N1CCN(C(=O)c2ccc(C(F)(F)F)cc2)CCC1=O | . | . | -5.9 | . | -0.4 | . | . | . | . | .
O=C(Nc1ccccn1)c1sc2cccc(F)c2c1Cl | -17.5 | 7.0 | -0.5 | 89.9* | -0.9 | 8.7 | 13.0 | 2.9 | 5.9 | -1.2
O=C(/C=C/Nc1ccc(Br)cn1)c1cccc(OC(F)F)c1 | 40.2 | 49.4 | -39.9 | 62.4* | -263.3 | 14.6 | 31.0 | 34.4 | 16.6 | 1.2
CC(C)c1nnc(SCC(=O)Nc2ccc3c(c2)OCCO3)n1C | 5.3 | -2.4 | 0.7 | 5.7 | 14.7 | . | . | . | . | .
COc1ccc(C)cc1S(=O)(=O)N1CCOCC1 | -2.5 | 1.8 | 2.0 | 1.0 | 9.1 | . | . | . | . | .
CCC1(c2ccccc2)NC(=O)N(CC(=O)Nc2ccccc2C(=O)N2CCCCC2)C1=O (centres undefined) | -12.4 | 1.0 | 1.7 | 7.8 | 19.6 | . | . | . | . | .
COc1ccc2c(c1)CCc1c-2nc2ccccc2c1N1CCOCC1 | 19.7 | 6.3 | 1.0 | 15.9 | -86.2 | . | . | . | . | .
O=C(Nc1ccon1)c1cc2c(s1)CCCC2 | 88.6* | 83.6* | 1.8 | 93.0* | 9.5 | 8.1 | 90.0* | 100.2* | 91.7* | 63.4*
COc1cc(SC)ccc1C(=O)Nc1ccccn1 | 47.2 | 17.7 | -0.1 | 44.2 | 14.5 | . | . | . | . | .
CCN(CC)c1ccc(NC(=O)c2ccc(Br)o2)cc1 | -15.8 | 12.8 | 0.6 | 27.4 | 11.5 | . | . | . | . | .
CC(C)(C)C(=O)Nc1ccc(-c2nc3ccccc3c(=O)o2)cc1 | 62.0* | -0.9 | 0.0 | 67.5* | -14.9 | 3.5 | 6.4 | 11.7 | 12.7 | 6.2
O=C(Nc1nc2cc3c(cc2s1)OCO3)c1ccco1 | . | . | 2.8 | . | -352.1 | . | . | . | . | .
CCOc1ccc(-c2nc(-c3ccccc3C)no2)cc1 | 92.9* | 94.5* | . | 99.1* | . | 70.5* | 55.5* | 31.8 | 78.1* | 25.3
CCOc1ccc(NC(=O)c2ccncc2)cc1 | 59.6* | -9.8 | 0.1 | -3.5 | 15.8 | 3.4 | -1.9 | 10.4 | 15.5 | 5.5
Cc1cc(C)n(CCNC(=O)c2ccc3c(c2)OCO3)n1 | 1.5 | -2.0 | -0.2 | 4.2 | 14.1 | . | . | . | . | .
Cc1ccc2nc(-c3cccc(NC(=O)c4ccco4)c3)[nH]c2c1 | 92.4* | 86.6* | -1.2 | 95.3* | -32.9 | 2.2 | 93.3* | 100.9* | 89.4* | 92.4*
Nc1[nH]c2cc([N+](=O)[O-])ccc2c1-c1ccccn1 | -25.7 | -4.7 | -0.3 | -14.2 | 17.9 | . | . | . | . | .
COc1cccc(-c2c(-c3cc(OC)cc(OC)c3)n(C)c3ccc(-c4cnc(N5CCOCC5)nc4)cc23)c1 | -18.1 | -1.1 | -0.3 | 1.0 | -476.2 | . | . | . | . | .
COCCNC(=O)/C(C#N)=C/c1cccc(/C=C(\C#N)C(=O)NCCOC)c1 | . | . | 0.8 | . | 9.4 | . | . | . | . | .
Cn1cnnc1SCC(=O)Nc1ncc(C(F)(F)F)cc1Cl | 14.0 | 3.3 | -0.3 | 4.3 | 3.3 | . | . | . | . | .
O=c1cc(N2CCCCCC2)[nH]c(=O)n1-c1ccc(Cl)cc1 | -5.8 | 3.1 | 0.2 | 1.8 | 14.8 | . | . | . | . | .
COc1ccccc1/C=C/C(=O)Nc1cccnc1 | 23.2 | 9.1 | 1.2 | 6.1 | -15.6 | . | . | . | . | .
SMILES | SENP6 inh | SENP8 block-1 | SENP1 inh | SENP7 inh | SENP8 block-2 | SENP8 conf | SENP6 confirm | SENP7 conf | Casp3 SENP sel | SENP luc ctr
COc1cc(OC)cc(C(=O)Nc2ccc(Nc3ccccc3)cc2)c1 | 79.5* | 60.3* | -1.2 | 58.0* | 2.8 | 65.1* | 61.3* | 84.6* | 32.0 | 21.1
COc1ccccc1C(=O)Nc1nnc(SCC(=O)Nc2ccc3c(c2)oc2ccccc23)s1 | 34.1 | 21.8 | -0.9 | 73.9* | -94.6 | 19.3 | -7.4 | 11.6 | 14.0 | -0.7
c1ccc(-c2ccc(-c3ccccn3)s2)nc1 | 83.3* | 76.2* | -94.3 | 84.4* | -418.4 | 75.3* | 81.0* | 96.7* | 86.2* | 20.8
Cc1cccc(/C(N)=N/OC(=O)c2ccc(Cl)cc2Cl)c1 | 94.2* | 97.3* | 1.7 | 98.3* | 14.6 | 99.1* | 100.3* | 103.1* | 98.9* | 95.5*
C=CCc1cccc(/C=N/NC(=O)CNc2ccccc2OC)c1O | -6.4 | 1.1 | 0.9 | 4.7 | 1.8 | . | . | . | . | .
C=CCOC(=O)c1sc(NC(=O)c2ccco2)nc1C | 49.3 | 15.1 | -0.5 | 55.8* | -43.0 | 11.8 | 15.7 | 17.8 | 31.4 | 5.0
Cc1cc(N=NC(=O)c2ccccc2O)c2ccccc2c1O | 19.8 | 4.7 | 3.7 | 10.6 | 20.2 | . | . | . | . | .
Clc1ccc(-c2cn3nc4c(nc3n2)CCCC4)cc1 | 55.0* | 38.5 | -16.5 | 13.8 | -416.4 | 47.6 | 61.7* | 61.5* | 59.6* | 11.4
Cc1cccc(-c2nnc(-c3ccc(N)cc3)o2)c1 | 8.4 | 37.4 | 0.6 | 53.4* | -350.8 | 46.9 | 64.8* | 87.5* | 62.6* | 40.5
O=C(Nc1sc2c(c1C(=O)O)CCCCC2)c1cccs1 | 96.4* | 95.2* | 0.3 | 71.4* | -60.6 | 97.7* | 98.5* | 101.8* | 94.5* | 96.3*
COc1ccc(NC(=O)c2cccc(OC(F)F)c2)cc1Cl | 76.4* | 63.9* | 1.1 | 79.6* | 11.9 | 8.8 | 76.3* | 94.1* | 60.1* | 67.5*
CS(=O)(=O)N1CCC(C(=O)NCc2ccc3c(c2)OCO3)CC1 | 3.3 | 12.1 | 0.9 | 6.3 | 14.1 | . | . | . | . | .
CCN1CCc2nc3sc(C(=O)N4CCc5ccccc5C4)c(N)c3cc2C1 | 6.3 | 2.4 | -22.5 | 2.7 | -192.9 | . | . | . | . | .

High-throughput results deposited in PubChem BioAssay by Sanford-Burnham Center for Chemical Genomics.
